Results gathered from unrelated publications.
Protocols differ between the studies behind these lines.
Target: Adenosine receptor A3 (ADORA3, Homo sapiens, UniProt P0DMS8)
Sequence (P0DMS8 1-318, as in one of the studies): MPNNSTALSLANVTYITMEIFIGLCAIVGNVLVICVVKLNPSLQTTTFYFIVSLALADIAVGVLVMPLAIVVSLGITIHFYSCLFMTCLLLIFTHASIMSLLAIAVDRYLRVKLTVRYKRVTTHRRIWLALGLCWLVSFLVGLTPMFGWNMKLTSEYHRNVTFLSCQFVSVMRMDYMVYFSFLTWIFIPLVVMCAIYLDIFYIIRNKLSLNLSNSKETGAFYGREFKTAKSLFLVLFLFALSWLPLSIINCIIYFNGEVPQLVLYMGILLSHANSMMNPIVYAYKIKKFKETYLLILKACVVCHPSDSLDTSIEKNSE

c1ccc(C(NCCNC(c2ccccc2)c2ccccc2)c2ccccc2)cc1
inhibition (cell-free assay; 10 µM): 70%

COc1ccc(S(=O)(=O)N2CCCCC2)cc1C
inhibition (ligand displacement; radioligand; 10 µM): < 30%

COCc1c(-c2cc3cc(C)cc(OC)c3s2)c2c(N)ncnn2c1CN1CCNC(=O)C1
inhibition (ligand displacement; radioligand; 10 µM): 39%

CN(CCN1CCC(OC(=O)Nc2ccccc2-c2ccccc2)CC1)C(=O)c1ccc(CN2CCC(C(N)=O)CC2)cc1
inhibition (ligand displacement; radioligand; 1 µM): -12%

O=C(Nc1cccnn1)N1CCN([C@@H]2CCOc3cc(C(F)(F)F)ccc32)CC1
inhibition (ligand displacement; 20 µM): 25%

CCOC(=O)[C@@]12C[C@@H]1[C@@H](n1cnc3c(N[C@H](C4CCC4)C4CC4)nc(I)nc31)[C@H](O)[C@@H]2O
inhibition (ligand displacement; radioligand; 10 µM): 88%

CC(C)Cn1cnc2c(N)nc3ccccc3c21
inhibition (ligand displacement; radioligand; 10 µM): 16%

CC(C)N1CCC[C@H]1CNC(=O)c1cn(C2CCCC2)c(=O)c2c1c1ccccc1n2C
inhibition (ligand displacement; radioligand; 10 µM): 14%

COCCN(CCOC)C(=O)[C@@]12C[C@@H]1[C@@H](n1cnc3c(N)nc(Cl)nc31)[C@H](O)[C@@H]2O
inhibition (ligand displacement; radioligand; 10 µM): 51%

CCN(CC)CCCC[C@H](NC(=O)[C@H](CC(C)C)NC(=O)[C@H](C)NC(=O)[C@H](Cc1ccccc1)NC(=O)c1ccc(C(C)(C)C)cc1)C(=O)N[C@@H](CO)C(=O)OC
remaining binding (ligand displacement; radioligand; 10 µM): 96.9%

C[C@H](C(=O)N[C@H]1COc2ccccc2[C@@H]1S(C)(=O)=O)c1ccc(F)cc1
inhibition (cell-free assay; 10 µM): 11%

CCCCSC[C@@]12C[C@@H]1[C@@H](n1cnc3c(NC(C4CCCC4)C4CCCC4)nc(Cl)nc31)[C@H](O)[C@@H]2O
inhibition (ligand displacement; radioligand; 10 µM): 33%

CCNC(=O)[C@H]1O[C@@H](n2cnc3c(N)ncnc32)[C@H](O)[C@@H]1O
Emax (β-arrestin recruitment; agonist; HEK-293T): 99.5%
